From ChEMBL document CHEMBL4513216, “Probing the Open Global Health Chemical Diversity Library for Multistage-Active Starting Points for Next-Generation Antimalarials” (ACS Infect Dis, 2020)

Experiment: Toxicity liver stage against HepG2, at 10uM
Format: cell-based
Parameters: test concentration 10 uM, cell line HepG2-A16-CD81EGFP
Conditions: human, HepG2-A16-CD81EGFP cells; read-out: INHIBITION
In short: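 Uninfected HepG2-A16-CD81EGFP cells, 3 × 10^3 per well, 1536-well, plated on prespotted compound at 10 μM final, parasite-free screening media added to match infected plates; puromycin 10 μM positive, DMSO 0.5% negative; run in parallel with 48 h PbLuc assay at 37 °C, 5% CO2; viability by CellTiter-Glo luminescence, normalized to controls.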
`COCC(NC(=O)c1ccc[nH]1)c1cccc(C(F)(F)F)c1` (stereo not given) gave a cytotoxicity at 10 µM of -2.54%.
Work on `C[C@@H]1CN(C(=O)c2cccc(F)c2)C[C@]12CCN(c1ccsc1)C2=O` yielded a cytotoxicity at 10 µM of -80%.
Work on `O=C(c1ccncn1)N1CCC[C@]2(C[C@H](OCC3CC3)CO2)C1` yielded a cytotoxicity at 10 µM of -81.9%.
With `Cc1cc(CN2CC[C@H]3C[C@@H](C)O[C@@H]3C2)no1` the cytotoxicity at 10 µM was -75.5%.
Work on `Cc1ccc(NCCCNc2nccc(-c3cn(C)nc3C)n2)nc1` yielded a cytotoxicity at 10 µM of 14.5%.
Compound `OC(c1ccccn1)C1CCN(Cc2cc3n(n2)CCCNC3)CC1` (stereo not given) has a cytotoxicity at 10 µM of 6.89%.
With `COc1ccc(OC)c2c(C)cc(N(C)CCCO)nc12` the cytotoxicity at 10 µM was 7.17%.
`CC(=O)N1C[C@H](NC(=O)c2csc(C(C)C)c2)[C@@H](C(C)C)C1` showed a cytotoxicity at 10 µM of -18.2%.
`CC(C)=CCN1CCN(Cc2cc(C)c(O)c(C)c2)CC1CCO` (stereo not given) showed a cytotoxicity at 10 µM of -7.44%.
Compound `CCNc1ccnc(N2CCN(Cc3ncccc3C)CC2)n1` has a cytotoxicity at 10 µM of -5.59%.
For `Cc1cc2c(N3CCC(N(C)CCc4cnn(C)c4)CC3)ncnc2s1`, the cytotoxicity at 10 µM was 1.38%.
Compound `N#Cc1cccc(S(=O)(=O)N2CCCCC2CCN2CCCC2)c1` (stereo not given) has a cytotoxicity at 10 µM of -123%.
For `CN1CC(c2ccccc2)CC12CCN(C(=O)c1cccnc1)CC2` (stereo not given), the cytotoxicity at 10 µM was 10.2%.
In the case of `CN(Cc1cc(C2CC2)[nH]n1)C(=O)c1ccccc1C1CCNC1` (stereo not given), the cytotoxicity at 10 µM is reported as 1.89%.
For `O=C(CN1CCCC1)N1CCCC(CNS(=O)(=O)Cc2ccccc2)C1` (stereo not given), the cytotoxicity at 10 µM was -17.9%.
In the case of `CCC(NC(=O)CC1CCN(C(C)C)CC1)c1cn2cccnc2n1` (stereo not given), the cytotoxicity at 10 µM is reported as -11.3%.
Work on `Cc1ccc(CN2CCN(C3CSCCSC3)CC2CCO)o1` (stereo not given) yielded a cytotoxicity at 10 µM of -8.51%.
`Cc1csc(CN2CCC(C(=O)O)(n3ccc(-c4ccco4)n3)CC2)n1` gave a cytotoxicity at 10 µM of -127%.
Work on `O=C(NCCC1CN(C2CCCC2)CCO1)c1cc(=O)[nH]c(=O)[nH]1` (stereo not given) yielded a cytotoxicity at 10 µM of 0.0145%.
For `CNC(=O)Cc1ccc(-n2ccnc2-c2ccc(C(=O)O)s2)cc1`, the cytotoxicity at 10 µM was -1.53%.
For `O=C(O)c1cccnc1CN1CCCC1CCc1ccccc1` (stereo not given), the cytotoxicity at 10 µM was 10.9%.
Work on `Cc1cc(CN(C)C(=O)C(c2cccnc2)N2CCOCC2)n[nH]1` (stereo not given) yielded a cytotoxicity at 10 µM of -52.7%.
Work on `Cc1nnsc1C(=O)NCc1cccnc1N(C)C` yielded a cytotoxicity at 10 µM of -12.2%.
With `OCCc1ccccc1-n1ccnc1-c1cn(C2CCNCC2)nn1` the cytotoxicity at 10 µM was 2.39%.
`CCCN1CCN(C(=O)c2cncnc2C)[C@H]2CS(=O)(=O)C[C@H]21` showed a cytotoxicity at 10 µM of 0.145%.
`O=C(Nc1ccccc1C(=O)NCCCN1CCOCC1)c1ccco1` gave a cytotoxicity at 10 µM of 8.17%.
`Cc1oc(C(C)C)cc1C(=O)N1CCN(c2cnn(C)c(=O)c2)CC1` showed a cytotoxicity at 10 µM of 1.27%.
`c1ccc2sc(N3CCC4(CCCN4Cc4ncc[nH]4)CC3)nc2c1` gave a cytotoxicity at 10 µM of 9.3%.
`N#Cc1ccc(C(=O)N2CCC(c3ncc[nH]3)CC2)cn1` gave a cytotoxicity at 10 µM of -3.27%.
In the case of `CCC(=O)NCCc1cc(N2CCN(C(C)=O)CC2)nc(C2CC2)n1`, the cytotoxicity at 10 µM is reported as -0.439%.
For `CN(C)c1ncc(CN2CCC(c3nnsc3S(C)(=O)=O)CC2)cn1`, the cytotoxicity at 10 µM was 4.12%.
Compound `CNc1cc2c(nn1)CCN(C(=O)c1cccc3c1OCCO3)C2` has a cytotoxicity at 10 µM of -5.13%.
Work on `Cc1cc(C)c(CNC(=O)N(C)Cc2ccc3c(c2)OCO3)c(=O)[nH]1` yielded a cytotoxicity at 10 µM of -5.53%.
`Cc1cc(C)n(CC2CN(CCOc3ccc(C#N)cc3)CCO2)n1` (stereo not given) gave a cytotoxicity at 10 µM of -6.31%.
`CCc1nnc2n1CCN(C(=O)CN(C)C1CC1)C2` showed a cytotoxicity at 10 µM of -1.28%.
`Cc1nc(CN(C)C2CCN(CCC(=O)N3CCOCC3)C2)no1` (stereo not given) gave a cytotoxicity at 10 µM of -0.945%.
For `Cc1nn(C)c(N2CCOCC2)c1CNCc1ccc(N(C)C)nc1`, the cytotoxicity at 10 µM was -14.4%.
`c1ccc(-c2cnc(CNC3CCCN(c4cccnn4)C3)o2)cc1` (stereo not given) gave a cytotoxicity at 10 µM of 0.993%.
Work on `CCc1nnsc1C(=O)N1CCOC(c2nc(C)n[nH]2)C1` (stereo not given) yielded a cytotoxicity at 10 µM of -6.45%.
With `Cc1nccn1C1CCCN(C(=O)C2=NN(C)C(=O)CC2)C1` (stereo not given) the cytotoxicity at 10 µM was -7.49%.
`Cc1nc(CNCC2CN(C)CCO2)cs1` (stereo not given) showed a cytotoxicity at 10 µM of -9.16%.
In the case of `CN(Cc1noc(C2CC2)n1)C1CCN(Cc2nnc(C3CC3)o2)C1` (stereo not given), the cytotoxicity at 10 µM is reported as -5.28%.
In the case of `Brc1cccnc1OC1CCNCC1`, the cytotoxicity at 10 µM is reported as -10.3%.
`O=C(N1CCCC1)C1(Cc2ccc(-c3cccs3)cc2)CCNC1` (stereo not given) gave a cytotoxicity at 10 µM of -1.75%.
Compound `OCC1CCC2(CC1)CN(Cc1ccsc1)Cc1ccccc1O2` (stereo not given) has a cytotoxicity at 10 µM of -3.78%.
`CCn1ncc2c1C(COC)N(C(=O)c1cccs1)CC2` (stereo not given) gave a cytotoxicity at 10 µM of -112%.
For `c1ccc(NC[C@@H]2CCC[C@@H]3CN(Cc4nccs4)C[C@@H]32)nc1`, the cytotoxicity at 10 µM was -108%.
`c1cncc(CN2CCO[C@@H]3CN(Cc4ccoc4)CC[C@@H]3C2)c1` gave a cytotoxicity at 10 µM of -70.9%.
`CO[C@@H]1CCN(Cc2ccoc2)C[C@@H]1Cc1ccccc1` gave a cytotoxicity at 10 µM of 16.5%.
In the case of `O=C(c1ccccc1)N1CCCn2c(CN3CCCCC3)nnc2C1`, the cytotoxicity at 10 µM is reported as -65.5%.
Work on `Cc1ccc(N2CC[C@@H]3[C@@H]2CCN3Cc2ccsc2)nn1` yielded a cytotoxicity at 10 µM of -106%.
In the case of `CN1CCC2(COCc3cnc(N4CCOCC4)nc32)C1` (stereo not given), the cytotoxicity at 10 µM is reported as -6.13%.
`O=C([C@H]1C[C@@H]2CCN(C3CCOCC3)C[C@H]2O1)N1CCCC1` showed a cytotoxicity at 10 µM of 7.31%.
For `COCC1CN(C(=O)c2ccoc2)Cc2cnn(CC3CCOCC3)c21` (stereo not given), the cytotoxicity at 10 µM was 2.77%.
With `O=C(c1ccoc1)N1CCCC2(CCC(=O)N2Cc2ccncc2)C1` (stereo not given) the cytotoxicity at 10 µM was -3.55%.
